# This is a sample that favours compounds with a hit; in the whole collection about 3.7% have one here.
# KCC2 mod – KCC2 (human) Cl- transport modulation; Q9H2X9; KCC2 cells, thallium flux FluoZin-2 fluorescence; B-score of Tl+ flux slope (higher = more flux/activation; lower = inhibition) at 10 µM; 190,000 tested, 2.2% active; AID 1456;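 active means thallium flux slope and its plate-corrected score both differing from the plate sample mean at a set confidence after two filtering rounds, in either direction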;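 further: slope of fluorescence scaled to starting intensity during 10 to 20 s after thallium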
# NPY Y1 blocker – antagonists of human neuropeptide Y receptor Y1. inhibition, % at 3.6 µM. AID 1040. HEK293-CNG Y1 cells, membrane potential fluorescence; NPY at EC95, then isoproterenol. 200,000 tested, 1% active;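 active means inhibition above the campaign mean inhibition of all tested compounds plus 3 SD, cut at about 20% in these data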
# Target sequence (P25929 whole entry, looked up): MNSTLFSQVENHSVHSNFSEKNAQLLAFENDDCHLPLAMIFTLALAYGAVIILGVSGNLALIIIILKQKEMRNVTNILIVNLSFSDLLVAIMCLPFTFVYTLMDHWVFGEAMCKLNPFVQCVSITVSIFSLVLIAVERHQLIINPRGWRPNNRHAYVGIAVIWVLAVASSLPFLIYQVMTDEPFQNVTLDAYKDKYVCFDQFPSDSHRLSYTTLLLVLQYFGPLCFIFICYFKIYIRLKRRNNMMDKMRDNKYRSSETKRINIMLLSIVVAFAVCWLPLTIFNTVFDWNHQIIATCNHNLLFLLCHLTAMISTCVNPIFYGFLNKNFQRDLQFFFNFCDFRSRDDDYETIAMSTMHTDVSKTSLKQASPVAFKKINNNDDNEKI
#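 Assay system: HEK293 cells with Y1 receptor plus CNG channel | Probe or stimulus: NPY (25 nM), isoproterenol (1 µM), Ro 20-1724 (25 µM) | Timing: Compound incubation 1 h at room temperature, readout 45 min post-stimulation | Measured by: Membrane-potential fluorescent dye readout | Benchmarks: High control isoproterenol alone, low control NPY with isoproterenol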
# NPY-Y1 PAM-ag – human NPY-Y1 potentiation or agonism, primary screen; P25929; NPY-Y1 expressing cells, potentiator/agonist activation; activation, % at 3.6 µM; 220,000 tested, 0.37% active; AID 1304; in the data active means activation above about 33%, passing the limit was not always enough;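 further: cells stimulated with NPY at EC10 then isoproterenol at EC100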
# Furin inh – blocks human furin protease activity; AID 463115; P09958; purified furin, fluorogenic substrate cleavage; 220,000 tested, 0.061% active; inhibition, % at 20 µM or 30 µM; in the data active means inhibition above about 25%
# NPY-Y2 antag – NPY-Y2 (human) receptor antagonism; 140,000 tested, 0.99% active; inhibition, % at 2.7 µM; P49146; NPY-Y2 expressing cells, antagonist mode; in the data active means inhibition above about 17%
# Target sequence (P49146 whole entry, looked up): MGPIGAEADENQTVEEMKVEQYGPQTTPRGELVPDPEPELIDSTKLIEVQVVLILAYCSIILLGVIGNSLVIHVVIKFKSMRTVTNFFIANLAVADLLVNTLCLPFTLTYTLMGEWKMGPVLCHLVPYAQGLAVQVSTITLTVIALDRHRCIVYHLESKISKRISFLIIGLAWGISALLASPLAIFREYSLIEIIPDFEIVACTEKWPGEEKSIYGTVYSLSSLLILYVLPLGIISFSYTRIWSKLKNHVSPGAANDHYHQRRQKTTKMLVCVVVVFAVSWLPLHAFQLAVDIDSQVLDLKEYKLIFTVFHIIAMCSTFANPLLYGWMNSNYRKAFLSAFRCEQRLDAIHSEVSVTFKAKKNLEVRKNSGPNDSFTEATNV
# NPY-Y2 PAM-ag – human NPY-Y2 potentiation or agonism, primary screen; cells expressing NPY-Y2, potentiator/agonist read-out; activation, % at 3.6 µM; 220,000 tested, 0.45% active; AID 1359; in the data active means activation above about 27%;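 further: cells stimulated with NPY near EC25 plus isoproterenol at EC100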
# KCC2 secondary – KCC2 (human) modulation, secondary assay. shares compounds with KCC2 mod. HEK293-KCC2, thallium flux, FluoZin2 fluorescence; hits give high values. normalised thallium flux (F/F0 slope) at 10 µM. 3,700 tested, 15% active;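 active means thallium flux slope above the same plate's solvent-only control mean plus 3 SD; inconclusive means the two replicate wells disagree; inactive means no significant difference from solvent-only control wells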
# KCC2 bumet counter – bumetanide-insensitive thallium flux in KCC2 cells with ouabain, counter-screen. HEK293-KCC2 + bumetanide/ouabain, thallium flux FluoZin2; hits give high values. 3,700 tested, 49% active. normalized thallium flux at 10 µM. AID 1714. shares compounds with KCC2 mod;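 active means thallium entry rate above the same plate's blocked-transporter control wells by more than 3 SD; inconclusive means the two repeat wells disagree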;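 further: raw slope of fluorescence over initial fluorescence between 10 and 20 s after thallium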
# KCC2 sec2 – KCC2 (human) modulation, second secondary assay. HEK293-KCC2, thallium flux FluoZin2 fluorescence; actives lie on both sides; F/F0 rise rate, 10–20 s post-thallium. shares compounds with KCC2 mod. 3,700 tested, 23% active. normalized thallium flux at 10 µM;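 active means thallium flux slope more than 3 SD above or below the plate's solvent-only control mean, mostly below; inconclusive means the two repeat wells disagreed; inactive means no significant shift from solvent-only controls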
# HEK counter1 – acts in parental HEK cells, KCC2 counter-screen. shares compounds with KCC2 mod. HEK293 parental cells, thallium flux FluoZin2, ouabain; baseline-ratio fluorescence slope, 10–20 s after thallium. thallium flux rate (normalised fluorescence) at 10 µM. 3,700 tested, 46% active;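 active means thallium flux rate significantly above the same plate's solvent-only control wells, beyond their mean plus 3 SD; inconclusive means the two replicate wells gave conflicting results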
# KCC2 retest ouab – KCC2 (human) modulation, ouabain retest | 3,700 tested, 48% active | HEK293-KCC2, thallium flux FluoZin2 fluorescence; bidirectional: low = inhibitor, high = activator | AID 1717 | shares compounds with KCC2 mod | raw Tl+ flux slope (below DMSO = inhibition, above = activation) at 10 µM;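 active means thallium flux slope beyond 3 SD from same-plate DMSO control mean in most replicates, usually higher, sometimes lower; inconclusive means repeat tests gave conflicting results; inactive means no significant difference from controls in most replicates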;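 further: slope of initial-normalized fluorescence between seconds 10 and 20 after thallium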
# HEK counter2 – counter-screen for KCC2 modulators: effect in parental HEK293 cells; shares compounds with KCC2 mod; thallium flux slope at 10 µM; thallium flux FluoZin-2 fluorescence slope; 3,700 tested, 33% active;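 active means thallium flux slope above the same plate's solvent-control mean plus 3 SD in both duplicate wells; inconclusive means duplicate wells that disagreed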;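 further: run without ouabain in cells lacking the KCC2 cotransporter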
# Numbers stand for hits; n = inactive; u = inconclusive; x = no result given.
SMILES,KCC2 mod,NPY Y1 blocker,NPY-Y1 PAM-ag,Furin inh,NPY-Y2 antag,NPY-Y2 PAM-ag,KCC2 secondary,KCC2 bumet counter,KCC2 sec2,HEK counter1,KCC2 retest ouab,HEK counter2
CCOC(=O)N1CCN(C(=O)CSCC(=O)Nc2nc(-c3ccc(OC)cc3)cs2)CC1,n,n,n,n,n,n,x,x,x,x,x,x
Cc1cccc(-c2n[nH]c(=S)n2/N=C/C=C/c2ccco2)c1,20,x,n,n,x,n,n,0.022,n,0.018,0.028,0.016
COC(=O)c1ccccc1NC(=O)c1cc2sccc2n1C,8.3,n,n,n,n,n,n,n,n,n,n,n
O=C(/C=C/Nc1nccs1)C(F)(F)Cl,8.9,n,n,n,x,n,u,0.017,0.038,0.016,u,0.015
Cc1nc2c(-c3ccc(Cl)cc3)c(C)[nH]n2c(=O)c1Cc1ccccc1,4.9,n,n,n,x,n,n,0.013,u,0.012,u,0.012
O=S(=O)(NCc1ccco1)c1ccc2c(c1)Cc1ccccc1-2,-4,n,n,n,n,n,n,n,n,u,u,n
O=C(C1=C(O)/C(=C/c2ccc(O)cc2)CCC1)C(F)(F)F,n,n,n,n,n,n,x,x,x,x,x,x
O=C(N/N=C\c1cn(-c2ccccc2)nc1-c1ccccc1)c1ccc(Br)o1,3.9,n,n,n,n,n,n,0.012,n,0.013,n,u
Cc1cc(C2(c3ccc(O)c(C)c3)C(=O)Nc3ccccc32)ccc1O,n,n,n,n,n,n,x,x,x,x,x,x
CCOC(=O)c1nc(C)nc(Sc2n[nH]c(-c3cc(C(F)(F)F)cc(C(F)(F)F)c3)n2)c1C,-3.58,x,n,n,x,n,n,n,n,u,0.0169,n
O=c1[nH]c(=O)n(C2CCCO2)cc1F (stereo unspecified),7.51,n,n,n,n,n,n,n,n,n,n,n
C=CCNC(=S)NNC(=O)c1ccc(C)c(Cl)c1,n,n,n,n,x,n,x,x,x,x,x,x
O=C(OC(C(=O)NC1CCCC1)c1ccncc1)C1=Cc2ccccc2OC1 (stereo unspecified),-4.3,n,n,n,n,n,n,n,n,n,0.016,n
O=C(Oc1cc(=O)n2ccccc2n1)c1ccccc1,-4.3,n,n,n,n,n,0.012,n,n,0.0056,n,n
CN(c1ccccc1C(=O)NC1CC2CCC1C2)S(=O)(=O)c1ccccc1 (stereo unspecified),n,n,n,n,n,n,x,x,x,x,x,x
CC(C)CN1C(=O)/C(=C/c2ccco2)NC1=S,53.1,n,n,n,n,n,n,0.0146,n,0.0583,0.0338,0.018
Cc1cc2ccccn2c1C(=O)c1nc(N2CCOCC2)ncc1Cl,-3.8,n,n,n,n,n,n,u,0.026,n,0.017,n
COCCNC(=O)c1onc(CSc2cc(C)ccc2C)c1C(=O)O,n,n,n,n,n,n,x,x,x,x,x,x
COc1ccc(CN(CCC(c2ccccc2)c2ccco2)C(=O)c2ccco2)cc1 (stereo unspecified),n,n,n,n,n,n,x,x,x,x,x,x
S=c1[nH]nc(-c2ccc3ccccc3n2)n1-c1ccccc1Cl,6,n,n,n,n,n,n,0.026,n,0.013,n,n
Cc1ccc(S(=O)(=O)N(C)CC(=O)Nc2nc3ccccc3s2)cc1,n,n,n,n,n,n,x,x,x,x,x,x
CC(C)(C)n1nc2c(c1NC(=O)COc1ccccc1F)CS(=O)(=O)C2,x,n,n,n,x,n,x,x,x,x,x,x
NC(=S)Nc1nc2ccccc2s1,102,n,n,n,x,n,0.0411,0.0869,0.0508,0.0573,0.0563,0.0607
O=C(CSc1nnc(SCc2cccc3ccccc23)s1)N=Nc1c(O)[nH]c2ccccc12,n,n,n,n,n,n,x,x,x,x,x,x
CC1CC(C)(C)NC(=S)N1CCCC(=O)N1CCN(c2ccccc2F)CC1 (stereo unspecified),n,n,n,n,n,n,x,x,x,x,x,x
SMILES,KCC2 mod,NPY Y1 blocker,NPY-Y1 PAM-ag,Furin inh,NPY-Y2 antag,NPY-Y2 PAM-ag,KCC2 secondary,KCC2 bumet counter,KCC2 sec2,HEK counter1,KCC2 retest ouab,HEK counter2
O=C(c1ccc(COc2ccccc2Cl)o1)N1CCN(Cc2ccc3c(c2)OCO3)CC1,n,n,n,n,n,n,n,n,n,n,u,n
c1ccc(-c2cn3nc4c(nc3n2)CCCC4)cc1,-4.51,n,n,n,n,n,n,n,0.0257,u,0.0163,0.00813
O=S(=O)(NC1CCN(Cc2ccccc2)CC1)c1ccc2ccccc2c1,n,n,n,n,x,n,x,x,x,x,x,x
NC(=S)N=Nc1c(O)n(CCCl)c2ccc(Br)cc12,29,x,n,n,x,n,0.017,0.069,n,0.03,0.042,0.015
C(=N\Nc1nc2ccccc2s1)/c1ccccn1,6.9,x,n,n,x,n,n,u,n,u,n,n
CCN(CC(=O)NC(C)(C)C)C(=O)COc1c(Cl)cc(Cl)c2ccc(C)nc12,88,x,n,n,x,n,0.02,0.11,n,u,0.09,u
COc1ccc(C2/C=C\CN(C(=O)CC(C)(C)C)CC(=O)N2Cc2ccc(F)cc2)cc1 (stereo unspecified),n,x,x,n,x,x,x,x,x,x,x,x
O=C(NC1CCCC1)c1ccccc1OCc1ccccc1,-3.6,n,n,n,x,n,n,u,n,0.0047,0.015,n
C#CCSc1nnc(-c2sc(-c3ccccc3)nc2C)n1C,n,n,n,n,n,n,x,x,x,x,x,x
Oc1ccccc1/C=N/NC(=S)NC1CC2CCC1C2 (stereo unspecified),15,x,n,n,x,n,n,0.037,n,0.016,0.03,u
c1ccc(-c2nnc(CSc3ccc4c(c3)OCCO4)o2)cc1,n,n,n,n,x,n,x,x,x,x,x,x
COC(=O)NCC12CC3CC(C1)CC(CNC(=O)OC)(C3)C2,n,n,n,n,n,n,n,n,n,n,n,n
Cc1ccc(C(=O)CCC(=O)Nc2cccc(C(F)(F)F)c2)cc1,n,n,n,n,n,n,x,x,x,x,x,x
C/C(Cn1nnc2ccccc21)=N\NC(=O)c1cccc(Br)c1,n,n,n,n,n,n,x,x,x,x,x,x
Cc1nc2scc(-c3ccc(Cl)cc3)c2c(=O)o1,x,n,n,n,n,n,n,n,n,n,n,n

# Screens as filed in PubChem BioAssay.
